“And” between values parts separate entries of the source, which are not always exact repeats. Identical values can stand only once.
Columns and labels:
[1] = target: T1, 5-hydroxytryptamine receptor 1A (Rattus norvegicus) (UniProt P19327); experiment: Induction of clear-cut 5-HT motor syndrome in normal rats at the dose of 32 micro mol/kg; assay type: functional
T1 sequence (whole entry): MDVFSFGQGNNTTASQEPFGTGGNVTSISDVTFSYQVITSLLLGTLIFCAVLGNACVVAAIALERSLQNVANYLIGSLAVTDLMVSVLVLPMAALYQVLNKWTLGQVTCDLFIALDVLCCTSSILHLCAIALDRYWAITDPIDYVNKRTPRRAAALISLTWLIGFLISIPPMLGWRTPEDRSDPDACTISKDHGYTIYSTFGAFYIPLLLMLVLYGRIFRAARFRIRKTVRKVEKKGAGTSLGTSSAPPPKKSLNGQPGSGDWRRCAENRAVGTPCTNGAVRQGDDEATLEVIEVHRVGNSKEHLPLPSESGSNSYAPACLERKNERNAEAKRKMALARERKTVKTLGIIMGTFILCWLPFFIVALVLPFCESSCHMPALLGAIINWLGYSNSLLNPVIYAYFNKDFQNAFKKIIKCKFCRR

[2] = target: T1, 5-hydroxytryptamine receptor 1A (Rattus norvegicus); experiment: Number of rats displaying the 5-HT syndrome or leaving the cage out of the number of rats tested; assay type: functional
Rattus norvegicus [3] = experiment: Change in body temperature of rats upon administration after 30 minutes (p<0.01); assay type: functional
Method in brief: (§1)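 Colonic temperature taken with an electrical thermometer probe 3.5 cm deep, before and 30 min after sc injection in saline. Change reported in °C as mean ± SEM; animal numbers as in the cage-leaving test. ANOVA with Tukey test.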

[4] = target: T1, 5-hydroxytryptamine receptor 1A (Rattus norvegicus); experiment: Induction of clear-cut 5-HT motor syndrome in reserpine (5 mg/kg, sc) pretreated rats at the dose of 32 micro mol/kg; assay type: functional, organism-based
[5] = target: T2, Dopamine receptor (Rattus norvegicus) (UniProt P25115+P19020+P30729+P18901+P61169); experiment: Dopamine (DA) turnover in rat corpus striatum; assay type: functional, tissue-based
Method in brief: (§2)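 Rats given compound sc in 0.9% NaCl (screening dose typically 32 µmol/kg); decapitated about 30 min after dosing. Hippocampus and corpus striatum dissected and frozen. Perchloric acid homogenates analysed by HPLC with electrochemical detection. Turnover taken as 5-HIAA/5-HT or DOPAC/DA, expressed as percent of saline control. Means ± SEM; n = 5-7 controls, 4-6 treated. ANOVA with Tukey test.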

[6] = target: T1, 5-hydroxytryptamine receptor 1A (Rattus norvegicus); experiment: Effect of 5-HT accumulation in rat hippocampus at the dose of 32 umol/kg (p<0.01); assay type: functional, tissue-based
Method in brief: (§3)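 Test compound given sc in 0.9% NaCl. NSD 1015 (287 µmol/kg sc) given 30 min later to inhibit aromatic L-amino acid decarboxylase; rats decapitated after a further 30 min. Hippocampus and striatum stored at -40 °C for up to 1 week. Perchloric acid homogenates with α-methyl-5-hydroxytryptophan internal standard; 5-HTP and DOPA measured by HPLC-EC. Percent of control, means ± SEM; ANOVA with Tukey test.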

[7] = target: T2, Dopamine receptor (Rattus norvegicus); experiment: Effect of accumulation of DOPA in rat striatum at the dose of 32 umol/kg; assay type: functional, tissue-based; method in brief: as §3
Rattus norvegicus [8] = organism: Rattus norvegicus; experiment: 5-HT (serotonin) turnover in rat hippocampus (p<.005); assay type: functional; method in brief: as §2
[9] = target: T3, 5-hydroxytryptamine receptor 1A (Rattus norvegicus, UniProt P19327); experiment: Binding affinity of 5-hydroxytryptamine 1A receptor using [3H]-8-OH-DPAT as radioligand.
T3 sequence (P19327 whole entry): T1 sequence (whole entry)
Method in brief: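 Membranes from cortex and hippocampus of male Sprague-Dawley rats, pooled from at least six rats, preincubated with 10 µM pargyline. Assay used 2 nM [3H]-8-OH-DPAT, test compound at 1-300 nM and 5 mg/mL tissue in 50 mM Tris-HCl with 4.0 mM CaCl2 and 5.7 mM ascorbate, pH 7.5. Incubated 10 min at 37 °C, filtered on GF/B, scintillation counted.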

Rattus norvegicus [10] = experiment: Ability produce 5-HT motor syndrome in reserpine (5 mg/kg, sc) pretreated rats at the dose of 3.2 micro mol/kg; assay type: functional
Rattus norvegicus [11] = experiment: Induction of clear-cut 5-HT motor syndrome in normal rats at the dose of 32 umol/kg; assay type: functional
Rattus norvegicus [12] = organism: Rattus norvegicus; experiment: 5-HT (serotonin) turnover in rat hippocampus (0.05); assay type: functional; method in brief: as §2
Rattus norvegicus [13] = organism: Rattus norvegicus; experiment: Dopamine (DA) turnover in rat corpus striatum (p<0.01); assay type: functional; method in brief: as §2
[14] = target: T1, 5-hydroxytryptamine receptor 1A (Rattus norvegicus); experiment: 5-HT (serotonin) turnover in rat hippocampus (p<0.05); assay type: functional, tissue-based
Method in brief: (§4)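 Rats dosed sc (screening dose typically 32 µmol/kg, in 0.9% NaCl, 2 mL/kg); decapitated 5-10 min after the 30-min rating, […]. Hippocampus dissected and frozen. 5-HIAA/5-HT ratio measured by HPLC with electrochemical detection (+0.85 V) after perchloric acid homogenisation. Reported as percent of saline control, mean ± SEM, n = 4-6 per group; ANOVA with Tukey test.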

Rattus norvegicus [15] = experiment: Ability to produce 5-HT motor syndrome in normal rats at the dose of 3.2 micro mol/kg; assay type: functional
Rattus norvegicus [16] = organism: Rattus norvegicus; experiment: Ability to inhibit cage leaving response; assay type: functional
Method in brief: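 Normal rats given compound sc in saline, housed two per cage. Cage grid covers removed 12 min after injection; rats leaving the cage during the following 12 min were counted and reported as number leaving out of number tested.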

Rattus norvegicus [17] = experiment: Antagonistic effect on body temperature of rat induced by (R)-1 at the dose of 32 and 1.0 umol/kg of compound (R)-1; assay type: functional
Method in brief: (§5)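 Compound (32 µmol/kg sc) or saline injected 10 min before (R)-8-OH-DPAT (1.0 µmol/kg sc). Colonic temperature taken before injection and 30 min later; result is the change from the preinjection value. One-way ANOVA with Tukey HSD test.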

[18] = target: T1, 5-hydroxytryptamine receptor 1A (Rattus norvegicus); experiment: Antagonistic effect on 5-HT syndrome or behavior of rat induced by (R)-1 at the dose of 32 and 1.0 umol/kg of compound (R)-1; assay type: functional
Method in brief: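 Compound (32 µmol/kg sc) or saline injected 10 min before (R)-8-OH-DPAT (1.0 µmol/kg sc). Flat body posture, forepaw treading and hindlimb abduction scored during 30 min of observation. Results as number of rats showing the behaviour out of number tested; Fisher's exact probability test.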

Rattus norvegicus [19] = experiment: Change in body temperature of rats upon administration after 30 minutes; assay type: functional; method in brief: as §1
[20] = target: T1, 5-hydroxytryptamine receptor 1A (Rattus norvegicus); experiment: 5-HT (serotonin) turnover in rat hippocampus; assay type: functional, tissue-based; method in brief: as §2
Rattus norvegicus [21] = experiment: Induction of clear-cut 5-HT motor syndrome in normal rats at the dose of 32 uM/Kg; assay type: functional
Rattus norvegicus [22] = experiment: Effect of 5-HT accumulation in rat hippocampus at the dose of 32 umol/kg; assay type: functional; method in brief: as §3
Rattus norvegicus [23] = experiment: Effect of accumulation of DOPA in rat striatum at the dose of 0.32 umol/kg; assay type: functional
Method in brief: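 Compound given sc in saline, then NSD 1015 (287 µmol/kg sc) to block aromatic L-amino acid decarboxylase 30 min later. Rats decapitated after another 30 min. Striatum stored at -40 °C for up to 1 week. DOPA quantified by HPLC-EC with α-methyl-5-hydroxytryptophan as internal standard. Reported as percent of control, mean ± SEM (n = 5-6 treated, 15 control); ANOVA with Tukey test.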

Rattus norvegicus [24] = experiment: Effect of 5-HT accumulation in rat hippocampus at the dose of 0.32 umol/kg (p<0.01); assay type: functional; method in brief: as §3
Rattus norvegicus [25] = experiment: Effect of DOPA accumulation in rat striatum at the dose of 1.0 umol/kg (p<0.01); assay type: functional; method in brief: as §3
[26] = target: T1, 5-hydroxytryptamine receptor 1A (Rattus norvegicus); experiment: 5-HT (serotonin) turnover in rat hippocampus (p<0.01); assay type: functional, tissue-based; method in brief: as §4
Rattus norvegicus [27] = experiment: Induction of clear-cut 5-HT motor syndrome in reserpine (5 mg/kg, sc) pretreated rats at the dose of 1.0 micro mol/kg; assay type: functional
Rattus norvegicus [28] = experiment: Effect of accumulation of DOPA in rat striatum at the dose of 1.0 umol/kg; assay type: functional; method in brief: as §3
Rattus norvegicus [29] = experiment: Effect of 5-HT accumulation in rat hippocampus at the dose of 1.0 umol/kg (p<0.01); assay type: functional; method in brief: as §3
Rattus norvegicus [30] = experiment: Induction of clear-cut 5-HT motor syndrome in normal rats at the dose of 1.0 micro mol/kg
Rattus norvegicus [31] = experiment: Effect of DOPA accumulation in rat striatum at the dose of 0.32 umol/kg (p<0.01); assay type: functional; method in brief: as §3
Rattus norvegicus [32] = experiment: Antagonistic effect on body temperature of rat induced by (R)-1 at the dose of 32 and 1 umol/kg of compound (R)-1; assay type: functional; method in brief: as §5

**Q.** `CCCN(CCC)[C@@H]1CCc2cccc(C)c2C1` was tested. Which Behavioral effect [1] did it give?
**A.** 4

**Q.** And the No. of rats [2]?
**A.** 0

**Q.** And the Temperature (Rattus norvegicus [3])?
**A.** -2.1

**Q.** What about the Behavioral effect [4] of the same compound?
**A.** 0

**Q.** What about the Turnover [5] of the same compound?
**A.** 88

**Q.** And the Accumulation [6]?
**A.** 54

**Q.** And the Accumulation [7]?
**A.** 86

**Q.** What about the Turnover (Rattus norvegicus [8]) of the same compound?
**A.** 69

**Q.** Which Ki [9] does the source give for `CCCN(CCC)C1CCc2cccc(CO)c2C1` (racemic) here?
**A.** 25 nM

**Q.** What about the Behavioral effect (Rattus norvegicus [10]) of the same compound?
**A.** 3

**Q.** For `CCCN(CCC)C1CCc2ccccc2C1` (racemic), which Behavioral effect (Rattus norvegicus [11]) is on record?
**A.** 4

**Q.** What about the No. of rats [2] of the same compound?
**A.** 4

**Q.** What about the Temperature (Rattus norvegicus [3]) of the same compound?
**A.** -2

**Q.** And the Turnover (Rattus norvegicus [12])?
**A.** 60

**Q.** And the Behavioral effect [4]?
**A.** 4

**Q.** And the Turnover (Rattus norvegicus [13])?
**A.** 46

**Q.** What about the Ki [9] of the same compound?
**A.** 37 nM

**Q.** What does the source list for `CCCN(CCC)[C@@H]1CCc2cccc(CO)c2C1`?
**A.** Behavioral effect [1]: 4; Turnover [14]: 74 and 85; No. of rats [2]: 0; Behavioral effect [4]: 4; Turnover [5]: 93 and 88; Accumulation [6]: 47; Effect (Rattus norvegicus [15]): 4; Ki [9]: 23 nM; Accumulation [7]: 125; Cage leaving (Rattus norvegicus [16]): 4

**Q.** What does the source list for `CCCN(CCC)[C@H]1CCc2cccc(C(=O)c3ccccc3)c2C1`?
**A.** Temperature (Rattus norvegicus [17]): -3.03; No. of rats [2]: 2; Effect [18]: 4; Turnover [5]: 88; Temperature (Rattus norvegicus [19]): 0.13; Turnover [20]: 112; Behavioral effect (Rattus norvegicus [21]): 0; Accumulation (Rattus norvegicus [22]): 95; Ki [9]: 16 nM; Accumulation [7]: 83

**Q.** How did the No. of rats [2] turn out when `CCCN(CCC)[C@@H]1CCc2cccc(O)c2C1` was run?
**A.** 42

**Q.** And the Accumulation (Rattus norvegicus [23])?
**A.** 106

**Q.** What about the Temperature (Rattus norvegicus [3]) of the same compound?
**A.** -2.6

**Q.** And the Accumulation (Rattus norvegicus [24])?
**A.** 44

**Q.** What about the Accumulation (Rattus norvegicus [25]) of the same compound?
**A.** 98

**Q.** What about the Turnover [26] of the same compound?
**A.** 66

**Q.** What about the Behavioral effect (Rattus norvegicus [27]) of the same compound?
**A.** 15

**Q.** And the Turnover [5]?
**A.** 96

**Q.** What about the Accumulation (Rattus norvegicus [28]) of the same compound?
**A.** 98

**Q.** And the Accumulation (Rattus norvegicus [29])?
**A.** 45

**Q.** And the Behavioral effect (Rattus norvegicus [30])?
**A.** 42

**Q.** What about the Accumulation (Rattus norvegicus [31]) of the same compound?
**A.** 106

**Q.** With `CCCN(CCC)[C@@H]1CCc2cccc(OS(=O)(=O)C(F)(F)F)c2C1` as the compound, how does the Behavioral effect (Rattus norvegicus [11]) read?
**A.** 0

**Q.** What about the No. of rats [2] of the same compound?
**A.** 4

**Q.** What about the Effect [18] of the same compound?
**A.** 4

**Q.** What about the Turnover [5] of the same compound?
**A.** 93

**Q.** And the Temperature (Rattus norvegicus [19])?
**A.** 0.5

**Q.** What about the Temperature (Rattus norvegicus [32]) of the same compound?
**A.** -4.18

**Q.** And the Turnover [20]?
**A.** 106
